Only some compounds are listed: those with a hit (about 4.2% of all), similar ones and a draw of the others.
CHO parental Ca: counter-screen: ATP calcium response change in parental CHO cells; parental CHO-K1, ATP-induced calcium, Fluo-8 fluorescence; inhibition, % at 5.6 µM; hit rate 0.63% among 330,000; AID 463079;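 active = inhibition above that plate's mean sample inhibition plus 3 SD, cut at about 26% in these data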
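Material: Parental CHO cells | Reagent: ATP | Compound dosing: Single nominal dose of 5.6 µM per compound | Detection: Intracellular calcium via Fluo-8 no-wash fluorescent dye | Read-out: % inhibition of ATP-induced calcium mobilization | Benchmarks: Low control ATP plus DMSO, high control DMSO only | Replicates: Singlicate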
TAAR1 antag: human TAAR1 antagonism; Q96RJ0; CHO RD-HGA16 TAAR1, Fluo-8 calcium fluorescence, antagonist; inhibition, % at 3 µM; hit rate 1.5% among 360,000; AID 624466;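 active = inhibition above a per-plate cutoff, the mean inhibition of test compounds on that plate plus 3 SD, cut at about 49% in these data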
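Assay system: CHO-derived RD-HGA16 cells stably expressing human TAAR1 plus Gα16. Timing: 140 s kinetic read after compound, 140 s after agonist. Technique: kinetic Fluo-8 calcium fluorescence measurement. Measure: % inhibition of agonist calcium response.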
TAAR1 agonist: human TAAR1 agonism | activation, % at 3 µM | AID 624467 | hit rate 0.99% among 360,000 | CHO RD-HGA16 TAAR1, Fluo-8 calcium fluorescence; vehicle wells 0%, saturating PEA agonist 100% | Q96RJ0;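 active = activation above the mean activation of all test compounds in the run plus 3 SD, cut at about 38% in these data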
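Assay system – CHO-derived RD-HGA16 cells with stable Gα16 and human TAAR1 · Compound dosing – one-point dosing at 3 µM (nominal) · Incubation – 17-24 h seeding, 75 min 37 °C dye, 30 min RT · Measured by – kinetic Fluo-8 calcium fluorescence · Control set – DMSO vehicle as 0%, PEA at EC100 as 100% · Repeats – single well for each compound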
OX1R antag-1: blocks the human orexin 1 receptor; OX1R-expressing cells, FRET antagonist read-out; inhibition, % at 6.6 µM; hit rate 1.8% among 330,000; AID 485270; in the data active = inhibition mostly above about 38%, no sharp cut-off; inactive = mostly below about 40%
Target sequence (O43613 whole entry, looked up): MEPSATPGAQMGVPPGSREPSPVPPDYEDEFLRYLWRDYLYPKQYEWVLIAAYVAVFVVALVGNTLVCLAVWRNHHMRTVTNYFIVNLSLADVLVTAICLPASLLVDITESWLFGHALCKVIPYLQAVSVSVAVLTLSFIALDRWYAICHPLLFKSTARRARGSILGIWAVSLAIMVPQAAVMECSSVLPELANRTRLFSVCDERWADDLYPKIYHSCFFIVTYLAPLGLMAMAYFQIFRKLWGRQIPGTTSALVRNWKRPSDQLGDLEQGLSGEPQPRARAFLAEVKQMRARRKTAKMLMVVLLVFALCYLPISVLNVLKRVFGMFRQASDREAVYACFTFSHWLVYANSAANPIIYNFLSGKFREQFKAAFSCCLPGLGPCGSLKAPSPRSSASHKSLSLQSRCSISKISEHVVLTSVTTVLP
GalR3 antagonist: human GalR3 antagonism | hit rate 0.44% among 360,000 | O60755 | HEK293 GalR3-CNG cAMP membrane potential fluorescence; galR3 body fused to GalR1 C-terminus | inhibition, % at 3 µM;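 active = inhibition above the screen-wide average plus 3 SD, cut at about 13% in these data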;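 note: forskolin and galanin both at EC90 stimulate the cells; cAMP rise reported by CNG channel membrane potential dye signal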
OX1R antag-2: blocks the human orexin 1 receptor; O43613; CHO/OX1R cells, Fluo-8 calcium fluorescence, orexin A; inhibition, % at 5 µM; hit rate 0.43% among 330,000; AID 434989;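 active = inhibition above its plate's threshold, mean inhibition of all tested compounds on the plate plus 3 SD, cut at about 37% in these data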
GalR3 antag conf: confirmation of human galanin receptor 3 antagonists | inhibition, % at 3 µM | AID 652245 | hit rate 59% among 1,600 | HEK293 GalR3 CNG cAMP biosensor, membrane potential fluorescence; galR3 fused to GalR1 carboxy tail; challenged with forskolin and galanin at EC90 | shares compounds with GalR3 antagonist;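 active = inhibition above the primary screen's cutoff, the mean inhibition of all screened compounds plus 3 SD, cut at about 13% in these data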
CNG parental: acts as nonspecific agonist in parental HEK-CNG cells; hit rate 10% among 1,600; shares compounds with GalR3 antagonist; HEK293-CNG parental cells, cAMP membrane potential fluorescence; normalised: DMSO wells 0%, forskolin wells 100%; activation, % at 3 µM; in the data active = activation above about 1.3%
Hits are given with their value; i = inactive; nt = no result shown.

SMILES	CHO parental Ca	TAAR1 antag	TAAR1 agonist	OX1R antag-1	GalR3 antagonist	OX1R antag-2	GalR3 antag conf	CNG parental
COc1ccccc1C(CNc1ncnc2sc(C)c(C)c12)N(C)C (stereo not drawn)	i	i	i	i	i	i	nt	nt
CCCCN(CC)CCNC(=O)C1CCCN(S(=O)(=O)c2cccc3nsnc23)C1 (stereo not drawn)	i	i	i	i	i	i	nt	nt
Cc1cc(C)cc(N=Cc2[nH]c3ccc(Br)c(Cl)c3c2O)c1	i	i	i	i	i	i	nt	nt
O=c1[nH]c2cccnc2c2ccsc12	i	i	i	i	22.8	i	16.7	i
COc1ccc(C(=O)N2CCCC(N3CCN(c4ccccc4OC)CC3)C2)c(OC)n1 (stereo not drawn)	i	i	i	i	nt	i	i	i
COc1ccc(-c2cc(-c3n[nH]c(=S)n3-c3cc(OC)ccc3OC)[nH]n2)cc1	i	i	i	i	24	i	i	i
O=C(CSc1nnc(-c2ccco2)c(-c2ccco2)n1)c1ccccc1	i	i	i	i	13	i	i	i
COc1ccc(OCC(O)CNC(=O)c2ccc(OC)cc2)cc1 (stereo not drawn)	i	i	i	i	14	i	i	i
COc1ccccc1Nc1ccc(NC(=O)c2cccc([N+](=O)[O-])c2C)cc1	i	51.4	i	i	14.0	i	i	i
Cc1ccn(CC(=O)N2CCCC(C(=O)c3cccc4ccccc34)C2)n1 (stereo not drawn)	i	i	i	i	i	i	nt	nt
NC(=O)c1ccc[n+](CC(=O)c2ccc(F)cc2)c1	i	i	i	i	i	i	nt	nt
C=C1C(=O)C23CCC4C(C)(C(=O)OC)CCCC4(C)C2CCC1(O)C3 (stereo not drawn)	nt	i	i	nt	37	nt	48	1.6
Cc1cc(C(=O)N/N=C/c2c(C)[nH]c3ccccc23)n[nH]1	i	i	i	i	i	i	nt	nt
Cc1cc(C(=O)N/N=C(\CCC(=O)O)c2cccs2)c2ccccc2n1	i	i	i	i	17	i	i	i
c1csc(-c2csc(-c3cccs3)n2)c1	i	i	i	i	i	i	nt	nt
C=CCc1cccc(CNc2cnc3ccccc3c2)c1O	72.3	i	i	i	59.9	i	89.5	i
CC(C)Cc1nc2ccccc2[nH]1	i	i	i	i	i	i	nt	nt
COC(=O)CSc1nc(N)c(C#N)c(-c2ccc(O)cc2)c1C#N	i	i	i	i	44.9	i	73.7	i
COc1ccc2[nH]cc(C(=O)CN3CCN(C4CCCCC4)CC3)c2c1	i	i	i	i	i	i	nt	nt
Oc1c(Br)cc(Br)cc1C=NCc1ccccc1	i	i	i	i	nt	i	i	i
C/C=C/C(=O)Nc1cccc(C2=NOC3(C2)C[C@@H](C(N)=O)N(C(=O)c2cc([N+](=O)[O-])cc([N+](=O)[O-])c2C)C3)c1 (stereo partly drawn)	i	i	i	i	13.4	i	i	i
CC1CN(c2ccc([N+](=O)[O-])c(NCCOc3ccccc3)c2)CC(C)N1 (stereo not drawn)	i	i	i	i	i	i	nt	nt
CC(=O)Nc1ccc(-c2csc(NC(=O)C3CC(=O)N(c4ccc5c(c4)OCCO5)C3)n2)cc1 (stereo not drawn)	i	i	i	i	14.5	i	i	i
CCOC(=O)C1(Cc2cccc(OC)c2)CCN(CCO)CC1	i	i	i	i	18	i	i	i
C/C(CCN1CCc2nc(-c3ccccc3)c(-c3ccccc3)cc2C1)=N\O[C@@H](C)c1cn([C@H](CO)Cc2ccccc2)nn1	i	nt	nt	i	nt	i	nt	nt
SMILES	CHO parental Ca	TAAR1 antag	TAAR1 agonist	OX1R antag-1	GalR3 antagonist	OX1R antag-2	GalR3 antag conf	CNG parental
COC(=O)[C@]12CCCCC=C1N(CCc1ccc(OC)c(OC)c1)C(=O)[C@H](CC(=O)NCc1ccc(OC)c(OC)c1)C2	nt	i	i	nt	i	nt	nt	nt
CCc1cccc(C)c1NC(=O)CN1C(=O)NC(Cc2ccccc2)C1=O (stereo not drawn)	i	i	i	i	i	i	nt	nt
CCOC(=O)N1CCN(C(=O)CN(c2ccccc2OC)S(=O)(=O)c2ccc(C)cc2)CC1	i	i	i	i	i	i	nt	nt
Cc1ccc(C(=O)Nc2ccccc2C(=O)NC(C(=O)O)C(C)C)cc1 (stereo not drawn)	i	i	i	i	i	i	nt	nt
CCN1CCN(S(=O)(=O)c2ccc(Cl)c(C(=O)Nc3nnc(CC(C)C)s3)c2)CC1	i	i	i	i	i	i	nt	nt
CSc1sc2ccccc2[n+]1CCCS(=O)(=O)[O-]	i	i	i	i	i	i	nt	nt
CCCC(=O)Nc1nnc(-c2ccc3c(c2)OCCO3)o1	i	i	i	i	14	i	i	i
COc1ccc2[nH]c3c(c2c1)CCN1C(=O)N([C@@H](C)C(=O)NCCc2ccc(OC)c(OC)c2)C(=O)[C@]31C	i	i	i	i	26	i	i	i
Cc1cc(=O)[nH]c2ccc(S(=O)(=O)NCc3ccccc3)cc12	i	i	i	i	57.0	i	27.0	i
CCc1nc(C)cn1S(=O)(=O)c1cc(C)c(OC)c(C)c1C	31.4	i	i	i	26.1	i	82.4	i
Cc1ccc(-c2nc3ccc(C)cn3c2Cc2cccc(Cl)c2)cc1	nt	i	i	nt	i	nt	nt	nt
COc1cccc(C2=NOC(C(=O)NCC3CCCO3)C2)c1 (stereo not drawn)	i	i	i	i	35	i	i	i
Cc1ccc(C2C3=C(CC(C)(C)CC3=O)NC3=C2C(=O)c2ccccc23)cc1 (stereo not drawn)	i	i	i	i	22	i	19	i
CC(C)Cc1nc2sc3c(NCc4ccco4)ncnc3c2c2c1COC(C)(C)C2	i	i	i	i	i	i	nt	nt
CCCCOc1ccc(C(=O)NCCc2ccccc2)cc1	i	i	i	i	i	i	nt	nt
O=C(O)CC12CC3CC(C1)CC(n1ncc(NCc4ccco4)c(Cl)c1=O)(C3)C2	i	i	i	i	15.5	i	i	i
c1cc(-c2sc(-c3ccncc3)c(-c3ccncc3)c2-c2ccncc2)ccn1	i	i	i	i	i	i	nt	nt
CCCCN(C)CCn1c(=S)[nH]c2ncccc2c1=O	i	i	i	i	40.3	i	i	i
O=C(NNc1ccnc2cc(Cl)ccc12)C1CCCCC1	34.6	i	i	i	27.0	i	111.6	i

High-throughput results (PubChem)
